As usually defined, the IC50 is the point on the concentration scale where inhibition reaches its midpoint. Read a low IC50 as greater potency in that assay. As a reminder, the inhibition in vivo is the change of the read-out against control, counted positive when it falls.

The source made the active and inactive calls. No cut-off for these calls is given here.

Assay [1] deals with T1, Prostaglandin G/H synthase 2 (Homo sapiens, UniProt P35354).
T1 sequence (P35354 whole entry): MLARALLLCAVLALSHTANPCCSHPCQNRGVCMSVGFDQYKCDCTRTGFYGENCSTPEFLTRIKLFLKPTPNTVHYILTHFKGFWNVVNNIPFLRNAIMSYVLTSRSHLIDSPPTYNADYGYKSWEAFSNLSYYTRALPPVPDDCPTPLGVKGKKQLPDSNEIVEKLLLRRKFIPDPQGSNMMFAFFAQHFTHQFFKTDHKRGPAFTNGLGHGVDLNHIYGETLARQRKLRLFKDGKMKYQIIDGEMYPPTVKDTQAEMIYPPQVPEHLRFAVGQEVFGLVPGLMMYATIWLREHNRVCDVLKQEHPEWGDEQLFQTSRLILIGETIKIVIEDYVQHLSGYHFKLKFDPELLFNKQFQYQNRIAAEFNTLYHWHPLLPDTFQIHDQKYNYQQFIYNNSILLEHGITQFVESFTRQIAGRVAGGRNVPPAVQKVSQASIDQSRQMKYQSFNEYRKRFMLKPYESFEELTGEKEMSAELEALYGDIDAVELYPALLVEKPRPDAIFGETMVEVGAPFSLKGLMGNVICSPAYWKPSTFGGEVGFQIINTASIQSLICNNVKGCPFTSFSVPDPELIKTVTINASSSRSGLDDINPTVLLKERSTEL

The next assay is filed under the species Homo sapiens. Nature of the assay: Selectivity ratio of IC50 for COX1 to IC50 for COX2 in human whole blood. It is filed as tissue-based. The essentials:
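COX-1: fresh heparinized human blood diluted 1:4 in RPMI, preincubated with compound (0.01–100 μmol/L final) for 5 min at 37 °C, then stimulated with calcium ionophore A-23187 for 15 min at 37 °C, with serum TXB2 read by EIA. COX-2: heparinized blood with compound for 5 min, then LPS (100 μg/mL final) for 24 h at 37 °C, with plasma PGE2 read by EIA. Ratio = IC50 COX-1/IC50 COX-2 (μM).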

The target of assay [2] is Prostaglandin G/H synthase 1 (Homo sapiens, UniProt P23219). In kind it is tissue-based, Blood.
Assay [3] relates to Rattus norvegicus. Nature of the assay: Antiinflammatory activity against gamma carrageenan-induced pleurisy in Wistar rat assessed as decrease in exudate volume in pleural cavity at 10 mg/kg, ip administered 30 mins before gamma carrageenan challenge measured after 4 hrs. Further details: dose 10 mg/kg. It is filed as functional, organism-based. The essentials:
(§1)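 Male Wistar rats (at least three per group; table gives n = 3-6) received saline or drug ip 30 min before carrageenan. Under sodium pentobarbital anaesthesia (40 mg/kg ip), λ carrageenan (0.2 mL, 10 mg/mL) was injected into the right pleural cavity. After 4 h the rats were anaesthetized (pentobarbital 80 mg/kg ip), the cavity was rinsed with heparinized saline, and exudate was aspirated. Values are % inhibition of exudate, mean ± SE.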

Assay [4] has as its system Rattus norvegicus. Nature of the assay: Antiinflammatory activity against gamma carrageenan-induced pleurisy in Wistar rat assessed as inhibition of exudate production in pleural cavity at 20 mg/kg, ip administered 30 mins before gamma carrageenan challenge measured after 4 hrs. It is filed as functional. As to conditions: route intraperitoneal.
For assay [5], the system named is Rattus norvegicus. As to the kind of experiment: Antiinflammatory activity against gamma carrageenan-induced pleurisy in Wistar rat assessed as decrease in exudate volume in pleural cavity at 5 mg/kg, ip administered 30 mins before gamma carrageenan challenge measured after 4 hrs. In kind it is functional, organism-based. Also on record: dose 5 mg/kg. Summed up: as §1

Assay [6] has as its system Rattus norvegicus. As to the kind of experiment: Antiinflammatory activity against gamma carrageenan-induced pleurisy in Wistar rat assessed as decrease in exudate volume in pleural cavity at 20 mg/kg, ip administered 30 mins before gamma carrageenan challenge measured after 4 hrs. It is filed as functional, organism-based. Also on record: dose 20 mg/kg. Summed up: as §1

Assay [7] concerns Rattus norvegicus. As to the kind of experiment: Antiinflammatory activity against gamma carrageenan-induced pleurisy in Wistar rat assessed as inhibition of exudate production in pleural cavity at 10 mg/kg, ip administered 30 mins before gamma carrageenan challenge measured after 4 hrs. It is filed as functional. As to conditions: route intraperitoneal. The essentials: as §1

The subject of assay [8] is Rattus norvegicus. Nature of the assay: Antiinflammatory activity against gamma carrageenan-induced pleurisy in Wistar rat assessed as inhibition of exudate production in pleural cavity at 5 mg/kg, ip administered 30 mins before gamma carrageenan challenge measured after 4 hrs. In kind it is functional. As to conditions: route intraperitoneal. The essentials: as §1

Prostaglandin G/H synthase 1, sequence (P23219 whole entry): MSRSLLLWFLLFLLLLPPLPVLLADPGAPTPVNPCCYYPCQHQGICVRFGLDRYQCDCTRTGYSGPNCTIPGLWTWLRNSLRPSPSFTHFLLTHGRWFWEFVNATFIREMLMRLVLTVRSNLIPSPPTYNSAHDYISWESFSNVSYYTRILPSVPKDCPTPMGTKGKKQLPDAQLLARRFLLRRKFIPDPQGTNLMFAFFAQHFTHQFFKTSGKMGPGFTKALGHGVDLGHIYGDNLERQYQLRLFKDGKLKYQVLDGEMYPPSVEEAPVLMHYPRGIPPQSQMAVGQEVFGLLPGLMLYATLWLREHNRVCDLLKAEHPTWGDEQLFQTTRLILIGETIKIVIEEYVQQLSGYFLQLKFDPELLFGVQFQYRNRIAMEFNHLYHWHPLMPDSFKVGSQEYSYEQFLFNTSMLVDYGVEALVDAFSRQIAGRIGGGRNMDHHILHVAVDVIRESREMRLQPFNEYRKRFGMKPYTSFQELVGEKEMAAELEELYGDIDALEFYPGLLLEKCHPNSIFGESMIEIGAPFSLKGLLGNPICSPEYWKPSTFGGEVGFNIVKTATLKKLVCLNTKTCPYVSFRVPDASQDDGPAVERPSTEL

For the molecule `Cc1cccc(Nc2cnccc2NS(=O)(=O)C(F)(F)F)c1`, the half-maximal inhibitory concentration (IC50) worked out at 450 nM in assay [1] and 990 nM in [2]. In addition, the Ratio IC50 in the assay listed under Homo sapiens amounted to 2.19. The result with Rattus norvegicus [3] and with Rattus norvegicus [6] was Active. In addition, the inhibition in vivo at 20 mg/kg in the assay on Rattus norvegicus [4] was 69.5%. In addition, in the assay with Rattus norvegicus [5], the outcome was inactive. In addition, in the assay on Rattus norvegicus [7], the inhibition in vivo at 10 mg/kg worked out at 50.3%. For the same molecule, the inhibition in vivo at 5 mg/kg in the assay with Rattus norvegicus [8] turned out to be 23.5%.

Take `O=S(=O)(Nc1ccncc1Nc1ccccc1)C(F)(F)F`: the Ratio IC50 in the assay filed under Homo sapiens is 2. Further, the result in the assay on Rattus norvegicus [3] and with Rattus norvegicus [6] was Active. Moreover, in the assay on Rattus norvegicus [4], the inhibition in vivo at 20 mg/kg was 72.2%. Besides, the result in the assay on Rattus norvegicus [5] was inactive. In addition, the inhibition in vivo at 10 mg/kg in the assay on Rattus norvegicus [7] was determined as 55.7%. In the assay with Rattus norvegicus [8], the inhibition in vivo at 5 mg/kg came out at 25.4%.

The record behind these values is ChEMBL document CHEMBL1154327 (J Med Chem, 2009).
